Measured values collected from several papers.
Protocols differ between the studies behind these lines.
Target: Dual specificity testis-specific protein kinase 1 (TESK1, Homo sapiens, UniProt Q15569)

SMILES | observed | method | concentration | remaining binding
CNC(=O)[C@@H]1CC[C@@H](n2c(-c3ccc4cnccc4c3)nc3ccc(C(=O)NCc4cccc(C(N)=O)c4)cc32)C1 | binding | competition with immobilised ligand | 1 µM | 100%
F[C@@H]1CCN(c2nccc(-c3cnn4ncccc34)n2)C1 | binding | – | 1 µM | 67%
O=C(c1ccc(Nc2ncc(Cl)c(-c3cc4ccccc4s3)n2)cc1)N1CCC(N2CCCC2)CC1 | binding | competition with immobilised ligand | 1 µM | 81%
CN(C)c1nccc(-c2cnc3ncccn23)n1 | binding | – | 1 µM | 90%
O=C(c1ccc(Nc2nccc(-c3cc4ccccc4s3)n2)cc1)N1CCC(N2CCCC2)CC1 | binding | competition with immobilised ligand | 1 µM | 97%
O=C(Nc1cnc(Oc2ccc(F)cc2)nc1)N1CCc2ncccc2[C@@H]1c1ccc(F)cc1 | cell-free assay | competition with immobilised ligand | 1 µM | 91%
CCN1CCN(Cc2ccc(C(=O)Nc3ccc(C)c(Oc4ccc5c(c4)CC(=O)N5)c3)cc2C(F)(F)F)CC1 | binding | competition with immobilised ligand | 1 µM | 100%
O=C(NCC1CCOCC1)c1n[nH]cc1NC(=O)c1c(F)cccc1F | binding | competition with immobilised ligand | 1 µM | 100%
CN(C)c1ncc(F)c(-c2cnn3ncccc23)n1 | binding | – | 1 µM | 100%
CCS(=O)(=O)c1cc2cc(C[C@@](O)(CC(C)(C)c3ccc(F)cc3C(N)=O)C(F)(F)F)[nH]c2cn1 | cell-free assay | competition with immobilised ligand | 1 µM | 77%
C[C@H]1CCN(c2nccc(-c3cnn4ncccc34)n2)C1 | binding | – | 1 µM | 100%
COc1cnc(Nc2cccc(S(N)(=O)=O)c2)nc1N1CCN(c2ccccc2)CC1 | binding | competition with immobilised ligand | 1 µM | 100%
Nc1cnc(N2CCc3cc(S(=O)(=O)Nc4c(F)cc(Cl)cc4F)cc(N4CCCC4=O)c32)nc1 | cell-free assay | competition with immobilised ligand | 1 µM | 100%
N[C@H]1CCN(c2nccc(-c3cnn4ncccc34)n2)C1 | binding | – | 1 µM | 86%
CCCOc1ccc([C@H]2[C@H](C(=O)O)[C@@H](c3ccc4c(c3)OCO4)CN2CC(=O)Nc2c(CC)cccc2CC)cc1 | cell-free assay | competition with immobilised ligand | 1 µM | 89%
CC1CCCN1c1nccc(-c2cnn3ncccc23)n1 (centres unmarked) | binding | – | 1 µM | 99%
CN(C)CC#Cc1ccc(OCCCc2sc(N3CCc4cccc(C(=O)Nc5nc6ccccc6s5)c4C3)nc2C(=O)O)c(F)c1 | cell-free assay | competition with immobilised ligand | 1 µM | 100%
c1cncc(-c2cccc(Nc3nccc(NC4CCCCC4)n3)c2)c1 | binding | competition with immobilised ligand | 10 µM | 77%
Cc1cnc(Nc2ccc(C(=O)N3CCC(N4CCCC4)CC3)cc2)nc1-c1cc2ccccc2s1 | binding | competition with immobilised ligand | 1 µM | 72%
O=C(N[C@H]1CCCCC/C=C\C2C[C@@]2(C(=O)O)NC(=O)[C@@H]2C[C@@H](Oc3ccncc3)CN2C1=O)OC1CCCC1 (some centres unmarked) | binding | competition with immobilised ligand | 1 µM | 97%
